Source: PubChem (several laboratories)
PfG6PD inh – PfG6PD enzyme inhibitors, primary screen, biochemical, fluorescence intensity, uHTS; AID 504690, 2011; 350,000 compounds, 0.78% hits; PfGluPho enzyme, NADPH resazurin-diaphorase fluorescence; inhibition, % at 20 µM;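 active means inhibition reaching at least a set limit at 20 µM in the primary screen, cut at about 59% in these data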;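 further: 0% = DMSO wells with substrate and 100% = DMSO wells lacking glucose-6-phosphate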
UBC9 SUMO inh – inhibitors of in vitro SUMOylation cascade, primary screen, biochemical, HTRF, uHTS. SUMO-conjugating enzyme UBC9 (Homo sapiens), P63279. HTRF SUMOylation assay, SAE1/SAE2 + UBC9. inhibition, % at 35 µM. 290,000 compounds, 0.36% hits. AID 2006, 2009; in the data active means inhibition above about 50%, passing the limit was not always enough
M18AAP inhibitor – PfM18AAP inhibitors, malaria aminopeptidase, primary screen, biochemical, QFRET, recombinant enzyme | M18 aspartyl aminopeptidase (Plasmodium falciparum 3D7) | H-Glu-NHMec fluorogenic cleavage | inhibition, % at 7.35 µM | 290,000 compounds, 1.2% hits;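 active means inhibition above the campaign mean inhibition over all tested compounds plus 3 SD, cut at about 28% in these data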;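 further: 0% = plate median of test compound wells and 100% = 2 mM ZnCl2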
A3G deaminase – APOBEC3G DNA deaminase inhibitors, primary screen, biochemical, fluorescence, single-stranded DNA substrate, uHTS | recombinant A3G, ssDNA deamination FAM/TAMRA fluorescence | DNA dC->dU-editing enzyme APOBEC-3G (Homo sapiens), Q9HC16 | AID 493012, 2011 | 330,000 compounds, 0.28% hits | inhibition, % at 20 µM;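 active means inhibition of at least 40% at 20 µM, with no more than 30% in the related APOBEC3A deaminase screen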;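 further: plate controls were DMSO wells with A3G for no effect and wells lacking A3G enzyme for full effect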
Target sequence (Q9HC16 whole entry, looked up): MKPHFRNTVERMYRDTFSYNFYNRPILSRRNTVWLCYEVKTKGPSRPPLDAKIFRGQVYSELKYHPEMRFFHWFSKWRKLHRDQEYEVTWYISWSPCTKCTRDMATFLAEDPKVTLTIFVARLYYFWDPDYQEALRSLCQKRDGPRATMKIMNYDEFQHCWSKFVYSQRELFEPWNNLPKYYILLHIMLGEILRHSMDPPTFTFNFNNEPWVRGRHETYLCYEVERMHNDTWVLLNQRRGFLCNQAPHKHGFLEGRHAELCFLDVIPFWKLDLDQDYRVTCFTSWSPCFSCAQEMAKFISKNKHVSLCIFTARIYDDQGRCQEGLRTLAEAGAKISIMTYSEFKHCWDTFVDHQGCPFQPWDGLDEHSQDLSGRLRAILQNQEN
HKDC1 inhibitor – HKDC1 hexokinase inhibitors, primary screen, biochemical, fluorescence, uHTS; Q2TB90; recombinant HKDC1, G6PDH/diaphorase resazurin coupled fluorescence; inhibition, % at 20 µM; 340,000 compounds, 0.16% hits; AID 493160, 2011;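 active means inhibition above about 35% when tested at 20 µM, limit read from the data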;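 further: plate controls were DMSO wells with enzyme for no effect and DMSO wells lacking enzyme for full effect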
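Material – in-house recombinant HK5 (HKDC1) enzyme · Quantity – HKDC1 at 5 µg/mL · Buffer or medium – pH 8.0 Tris buffer with 10 mM MgCl2 · Reagent – glucose with 1 mM ATP · Dosing – single 20 µM dose · Times – reaction time 90 min, room temperature, protected from light · Technique – resorufin fluorescence at 613 nm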
APOBEC3A inh – APOBEC3A ssDNA deaminase inhibitors, primary screen, selectivity assay for APOBEC3G inhibitor project, biochemical, FAM/TAMRA oligo cleavage fluorescence. DNA dC->dU-editing enzyme APOBEC-3A (Homo sapiens), P31941. recombinant A3A, FAM/TAMRA ssDNA deamination fluorescence. inhibition, % at 20 µM. 330,000 compounds, 0.41% hits. AID 493011, 2011;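 active means at least 40% inhibition at 20 µM here, with at most 30% in a related deaminase screen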;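 further: plate controls were A3A with DMSO for no effect and wells lacking A3A enzyme for full effect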
PfG6PD confirm – PfG6PD inhibitors, hit retest, confirmation, biochemical, fluorescence intensity, single concentration. shares compounds with PfG6PD inh. recombinant PfGluPho, NADPH-diaphorase-resazurin fluorescence. inhibition, % at 20 µM. 2,400 compounds, 34% hits;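 active means inhibition of at least 50% at 20 µM in any single replicate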;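 further: 0% = DMSO with substrate and 100% = DMSO lacking glucose-6-phosphate substrate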
Diaph ctr 10uM – diaphorase inhibitors and chemical oxidizers, confirmation, counter-screen for P. falciparum G6PD inhibitor project, biochemical, fluorescence intensity, 10 µM NADPH; shares compounds with PfG6PD inh; diaphorase-coupled resazurin reduction, NADPH 10 uM; inhibition, % at 20 µM; 820 compounds, 39% hits;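 active means average inhibition reaching 50% or more with the compound at 20 µM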;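 further: resorufin red fluorescence formed as diaphorase reduces resazurin using NADPH; 0% = DMSO with enzyme and 100% = DMSO without enzyme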
Diaph ctr 30uM – diaphorase inhibitors and chemical oxidizers, confirmation, counter-screen for P. falciparum G6PD inhibitor project, biochemical, fluorescence intensity, 30 µM NADPH | shares compounds with PfG6PD inh | Diaphorase/resazurin coupled assay, resorufin fluorescence | inhibition, % at 20 µM | 820 compounds, 29% hits | AID 504863, 2011;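 active means inhibition averaging 50% or more, tested at 20 µM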;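 further: 0% = DMSO with enzyme and 100% = DMSO wells lacking diaphorase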
Active calls of the source: *; / = no result shown. In the library only some 2.4% were active in any assay of this set; here they are far more common.

SMILES	PfG6PD inh	UBC9 SUMO inh	M18AAP inhibitor	A3G deaminase	HKDC1 inhibitor	APOBEC3A inh	PfG6PD confirm	others
Cc1ccc(NC(=O)c2ncn[nH]2)cc1	-4.5	4.0	5.0	-2.5	-6.5	-2.7	/
Cc1cc(C)cc(C(=O)NCCn2cc(SCC(=O)N3CCOCC3)c3ccccc32)c1	2.8	20.1	0.3	0.4	-2.1	1.7	/
Cn1c(=O)c2c([nH]c(=S)n2Cc2ccc(Cl)cc2)n(C)c1=O	61.7*	19.0	29.8*	22.0	-5.4	-4.1	24.5
S=c1nc2[nH]c3ccccc3c2n[nH]1	66.4*	/	/	/	-5.4	/	10.4
Cc1[nH]c(-c2ccccn2)nc(=S)c1Cl	68.6*	-30.1	1.2	0.6	4.3	0.5	4.9
CC(C)Cn1c(N)c(C(=O)COC(=O)c2cc(-c3ccco3)nc3ccccc23)c(=O)n(C)c1=O	71.0*	20.9	-2.4	16.6	24.1	39.6	3.9
Cc1ccc(NC(=O)c2sc3nc4c(c(-c5ccco5)c3c2N)CCC4)cc1	5.6	20.9	4.5	-9.8	1.3	22.7	/
S=c1[nH]nc(COc2ccc(Cl)cc2)n1C1CCCCC1	-13.4	-8.9	7.3	-5.1	-1.4	-6.8	/
CC(=O)Oc1cccc2c1C(=O)c1c(OC(C)=O)cc(C(=O)O)cc1C2=O	-7.1	-0.8	10.4	36.9	21.4	3.9	/
Cc1ccc(/C=C/C(=O)OC(C)C(=O)Nc2ncc(Cl)cc2Cl)o1 (stereo unspecified)	30.2	3.7	-3.7	-9.1	-10.6	5.9	/
O=C(NC1CCCC1)c1cc2c(ccc3ccccc32)o1	72.2*	17.3	-0.5	3.7	-0.5	2.3	20.3
[O-]/[N+](=C\c1ccccc1)c1ccc(Br)cc1	83.7*	/	/	-9.4	-1.0	-1.5	91.4*	Diaph ctr 10uM=72.3*;Diaph ctr 30uM=37.7
O=C(NCc1ccco1)c1cnn2c(C(F)(F)F)cc(-c3ccccc3)nc12	9.1	5.3	2.6	4.9	6.2	4.0	/
Cc1ccc2nc(-c3ccc(-c4ccccn4)s3)cn2c1	64.6*	12.5	2.4	-1.5	3.1	-0.6	38.9
COc1ccccc1/C=N\NC(=O)c1c(C)nc2ccc(Cl)cn12	49.4	6.8	2.5	-6.2	0.9	-6.3	23.4
Nc1ccccc1SCC(=O)Nc1cccc2ccccc12	67.2*	-3.5	3.4	-2.8	15.6	2.0	9.7
C[n+]1cccc2cccc([O-])c21	82.4*	98.5	11.4	/	26.4	/	8.6
CCc1nc(NCc2ccc3c(c2)OCO3)c2oc3ccccc3c2n1	8.4	5.7	0.0	-6.4	9.8	-3.6	/
